The results in this text go back to ChEMBL document CHEMBL1154251, “Yeast glycogen synthase kinase-3beta pathway inhibitors from an organic extract of Streptomyces sp” (J Nat Prod, 2009).

In assay [1] the target is Glycogen synthase kinase-3 beta (Homo sapiens) (UniProt P49841). Description: Inhibition of GSK3-beta expressed in H10075 yeast assessed as growth inhibition at 5 ug/disk after 72 hrs at 24 degreeC by disc diffusion method. A general note: Agar diffusion results depend on both activity and mobility in agar.
For assay [2] the target is unchanged. As to the kind of experiment: Inhibition of GSK3-beta expressed in H10075 yeast assessed as growth inhibition at 20 ug/disk after 72 hrs at 37 degreeC by disc diffusion method. A digest of the protocol: (§1)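 Yeast gsk-3 null strain H10075 (mck1, mds1, mrk1, yol128c disrupted) carrying pKT10-GSK-3β. Grown 2 days at 37 °C in SC minus uracil broth, then seeded into SC minus uracil agar, pH 5.6. Samples on filter disks, screened at 20 µg/disk, actives retested down to 2.5 µg/disk. Plates held 72 h at both 25 and 37 °C. Zone of inhibition read; duplicates.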

Assay [3] shares this target. As to the kind of experiment: Inhibition of GSK3-beta expressed in H10075 yeast assessed as growth inhibition at 10 ug/disk after 72 hrs at 24 degreeC by disc diffusion method.
Assay [4] has the same target. Description: Inhibition of GSK3-beta expressed in H10075 yeast assessed as growth inhibition at 20 ug/disk after 72 hrs at 25 degreeC by disc diffusion method. The essentials:
(§2)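 Yeast gsk-3 null strain H10075 (mck1 mds1 mrk1 yol128c disrupted) carrying cloned human GSK-3β on pKT10; grown 2 days at 37 °C in SC minus uracil, then seeded into SC minus uracil agar pH 5.6. Compounds applied on filter disks (20, 10, 5, 2.5 µg per disk); plates incubated 72 h at 25 and 37 °C; zone of inhibition diameter read; duplicate.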

The target is the same in assay [5]. Description: Inhibition of GSK3-beta expressed in H10075 yeast assessed as growth inhibition at 2.5 ug/disk after 72 hrs at 37 degreeC by disc diffusion method. A digest of the protocol:
as §2

Assay [6] has the same target. As to the kind of experiment: Inhibition of GSK3-beta expressed in H10075 yeast assessed as growth inhibition at 10 ug/disk after 72 hrs at 37 degreeC by disc diffusion method. A digest of the protocol:
as §1

The target is the same in assay [7]. Description: Inhibition of GSK3-beta expressed in H10075 yeast assessed as growth inhibition at 2.5 ug/disk after 72 hrs at 24 degreeC by disc diffusion method.
Assay [8] has the same target. As to the kind of experiment: Inhibition of GSK3-beta expressed in H10075 yeast assessed as growth inhibition at 5 ug/disk after 72 hrs at 37 degreeC by disc diffusion method. A digest of the protocol:
as §2

Calls of active or inactive are those of the source. No cut-off for these calls is given here.

Chain of Glycogen synthase kinase-3 beta (Homo sapiens) (P49841 whole entry, looked up, the tested form may be a part): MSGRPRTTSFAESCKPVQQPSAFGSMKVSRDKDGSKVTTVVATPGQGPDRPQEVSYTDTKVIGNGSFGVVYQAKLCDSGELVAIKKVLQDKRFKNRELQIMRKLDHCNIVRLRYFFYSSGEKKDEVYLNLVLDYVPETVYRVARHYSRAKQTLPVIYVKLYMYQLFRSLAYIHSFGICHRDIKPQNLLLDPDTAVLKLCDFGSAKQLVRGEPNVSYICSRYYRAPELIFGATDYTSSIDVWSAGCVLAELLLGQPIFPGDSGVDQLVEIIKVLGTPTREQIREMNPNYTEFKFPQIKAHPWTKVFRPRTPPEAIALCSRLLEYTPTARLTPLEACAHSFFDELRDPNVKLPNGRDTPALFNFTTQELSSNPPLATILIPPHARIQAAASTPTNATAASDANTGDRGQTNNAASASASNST

Take `CC/C=C(\C)C(=O)CC(O)CC1CC(=O)NC(=O)C1` (stereo not given): the “inhibition zone (IZ)” value in assay [1], in assay [3] and in assay [7] was “inactive” in each case. The inhibition zone (IZ) in assay [2] turned out to be 38 mm; in assay [4] it was 10 mm; in assay [5], 28 mm; in assay [6], 34 mm; in assay [8] it was 30 mm.

For `C[C@H]1C[C@H](C)C(=O)[C@@H]([C@H](O)CC2CC(=O)NC(=O)C2)C1`, the inhibition zone (IZ) in assay [1] is 12 mm; in assay [2] it was 33 mm; in assay [3], 16 mm; in assay [4], 22 mm; in assay [6], 25 mm; in assay [8] it was 15 mm. Further, the “inhibition zone (IZ)” value in assay [5] and in assay [7] was “inactive” throughout.

Turning to `Cn1sc(=O)n(Cc2ccccc2)c1=O`, the inhibition zone (IZ) came out at 8 mm in assay [1]; 11 mm in assay [2]; 9 mm in assay [3]; 10 mm in assay [4]; 10 mm in assay [6]; 9 mm in assay [8]. In addition, the “inhibition zone (IZ)” value in assay [5] and in assay [7] was “inactive” in each case.

For `C[C@@H]1C[C@@H]([C@H](O)CC2CC(=O)NC(=O)C2)C(=O)[C@@H](C)C1`, the inhibition zone (IZ) turned out to be 30 mm in assay [1]; 33 mm in assay [3]; 36 mm in assay [4]; 42 mm in assay [5]; 25 mm in assay [7]; 48 mm in assay [8].
